Activity calls are given as the source filed them.
Key:
[1] = Chemical stability of the compound in HEPES buffer at room temperature measured over 48 hrs by LC/MS analysis; type: physicochemical
How it was run: (§1)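 Compound held in aqueous media over pH 2–9 and in PBS and HEPES buffers, then monitored for degradation.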

[2] = Chemical stability of the compound in aqueous media at pH 2 to 9 at room temperature measured over 5 hrs by LC/MS analysis; type: physicochemical; conditions: buffer, pH 2, 5 h; how it was run: as §1
Staphylococcus aureus [3] = assay: Antibacterial activity against Staphylococcus aureus BK2395 assessed as growth inhibition in presence of calf serum; type: functional
[4] = Mean residence time required for 63.2% elimination of drug in CD-1 mouse at 3 mg/kg, iv; type: ADME, organism-based; parameters: dose 3 mg/kg, route intravenous; conditions: in vivo
How it was run: (§2)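 Male CD1 mice, 6–8 weeks old, given 3 mg/kg iv as a solution in 5% DMSO/10% Solutol in water. Plasma sampled at eight time points over 24 h, in triplicate; MRT defined as time to eliminate 63.2% of the iv dose.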

Bacillus subtilis [5] = assay: Antibacterial activity against Bacillus subtilis HM489 assessed as cellular ATP content after 5 hrs by BacTiter-Glo assay; type: functional, organism-based; conditions: HM489, 5 h
Liver microsome = assay: Metabolic stability in mouse liver microsomes measured over 1 hr in absence of NADPH
[6] = Volume of distribution in CD-1 mouse at 3 mg/kg, iv; type: ADME, organism-based; parameters: dose 3 mg/kg, route intravenous; conditions: in vivo; how it was run: as §2
Staphylococcus aureus [7] = assay: Antibacterial activity against Staphylococcus aureus BK2395 isolated from kidney of 30 mg/kg, ip compound-treated Swiss Webster mouse septicemia model assessed as growth inhibition; type: functional, organism-based; parameters: dose 30 mg/kg
How it was run: (§3)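 Bacteria harvested from the kidneys of septic mice treated with vehicle or compound, five isolates taken per crude sample. MICs measured in parallel with the parental USA500 strain.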

Candida albicans [8] = assay: Antifungal activity against fluconazole-resistant Candida albicans ATCC 96901 assessed as growth inhibition at 0.8 to 100 ug/mL after 48 hrs by resazurin dye-based assay; type: functional, organism-based
How it was run: (§4)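 Broth microdilution. Inoculum from overnight liquid cultures or 2-day colonies, ~1 × 10^3 cfu per well. Compound in DMSO added to cation-adjusted Mueller Hinton II broth (bacteria) or RPMI 1640 (fungi). Incubated at 30–37 °C for 16–20 h, or 48 h for fungi.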

Bacillus subtilis [9] = assay: Antibacterial activity against Bacillus subtilis 168 assessed as disruption of cell membrane integrity at 10 times MIC after 15 mins by Syto9/propidium iodide staining-based BacLight LIVE/DEAD microscopic analysis; type: functional, organism-based; conditions: subsp. subtilis str. 168
CYP2D6 = CYP2D6 (Homo sapiens, UniProt P10635); assay: Inhibition of CYP2D6 (unknown origin) using dextromethorphan as substrate at 3 uM relative to control; type: ADME; conditions: probe dextromethorphan
How it was run: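 Compound at 3 μM co-incubated with CYP substrates: dextromethorphan for 2D6, 6β-hydroxytestosterone for 3A4. Percent inhibition reported; done at Pharmaron.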

[10] = Cmax in CD-1 mouse at 3 mg/kg, iv; type: ADME, organism-based; parameters: dose 3 mg/kg, route intravenous; conditions: in vivo
How it was run: (§5)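 Male CD1 mice, 6–8 weeks old. Dosed iv at 3 mg/kg or ip at 30 mg/kg as a solution in 5% DMSO/10% Solutol in water. Plasma sampled in triplicate at eight time points over 24 h.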

[11] = Permeability of the compound by PAMPA; type: physicochemical
Staphylococcus aureus [12] = assay: Antibacterial activity against Staphylococcus aureus isolated from kidney of 30 mg/kg, ip compound-treated Swiss Webster mouse septicemia model assessed as growth inhibition; type: functional, organism-based; parameters: dose 30 mg/kg; how it was run: as §3
Escherichia coli [13] = assay: Antibacterial activity against wild type Escherichia coli BW25113 assessed as growth inhibition at 1.8 to 250 ug/mL after 16 to 20 hrs by broth dilution method; type: functional
How it was run: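 E. coli BW25113 (wild type) and JW0451 (ΔacrB) tested by broth dilution in cation-adjusted Mueller Hinton II, ~1×10^3 cfu, 16–20 h. Growth shown with resazurin. Checkerboard combination with the efflux inhibitor PAβN in the wild type.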

Escherichia coli [14] = assay: Antibacterial activity against Escherichia coli BW25113 assessed as growth inhibition at 0.8 to 100 ug/mL after 16 to 20 hrs by resazurin dye-based assay; type: functional
How it was run: (§6)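 Broth microdilution. Test article from 1 μL DMSO in 50 μL cation-adjusted Mueller Hinton II (bacteria) or RPMI 1640 (fungi), plus ~1×10^3 cfu inoculum in the same medium. Incubated 16–20 h at 30–37 °C (48 h for fungi). MIC scored visually as the first well without growth; resazurin added for imaging.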

[15] = AUC (infinity) in CD-1 mouse at 30 mg/kg, ip; type: ADME, organism-based; parameters: time infinity, dose 30 mg/kg, route intraperitoneal; conditions: plasma; how it was run: as §5
[16] = Half life in CD-1 mouse at 30 mg/kg, ip; type: ADME, organism-based; parameters: dose 30 mg/kg, route intraperitoneal; conditions: in vivo; how it was run: as §5
Staphylococcus aureus [17] = assay: Antibacterial activity against community-acquired methicillin-resistant Staphylococcus aureus BAA-1717 assessed as growth inhibition at 0.8 to 100 ug/mL after 16 to 20 hrs by resazurin dye-based assay; type: functional, organism-based; how it was run: as §4
[18] = Half life in CD-1 mouse at 3 mg/kg, iv; type: ADME, organism-based; parameters: dose 3 mg/kg, route intravenous; conditions: in vivo; how it was run: as §5
[19] = Chemical stability of the compound in PBS buffer at room temperature measured over 48 hrs by LC/MS analysis; type: physicochemical; how it was run: as §1
[20] = Inhibition of Bacillus subtilis AcpS-PPTase using rhodamine-CoA/BHQ-2-YbbR as substrate preincubated for 15 mins followed by substrate addition by HTS assay
How it was run: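 AcpS-PPTase at 100 nM final in 50 mM HEPES-Na pH 7.6, 10 mM MgCl2, 0.01% Nonidet P-40, 0.01% BSA; compound preincubated 15 min at room temperature, then rhodamine-CoA (5 μM final) and BHQ-2-YbbR (12.5 μM final) added. Fluorescence read (525 ex/598 em) at start and after 60 min; difference gives rate.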

Candida albicans [21] = assay: Antifungal activity against fluconazole-sensitive Candida albicans ATCC 90028 assessed as growth inhibition at 0.8 to 100 ug/mL after 48 hrs by resazurin dye-based assay; type: functional, organism-based; how it was run: as §6
[22] = Inhibition of Bacillus subtilis Sfp-PPTase using rhodamine-CoA/BHQ-2-YbbR as substrate preincubated for 15 mins followed by substrate addition by HTS assay
Bacillus subtilis [23] = assay: Antibacterial activity against Bacillus subtilis OKB105 assessed as inhibition of surfactin production at 0.53 ug/mL after 28 hrs by LC-MS analysis relative to vehicle-treated control; type: functional; conditions: OKB105, 28 h
How it was run: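 B. subtilis OKB105 cultures grown with sublethal compound concentrations. Culture growth and surfactin titer measured periodically over 28 h; titer expressed relative to vehicle control.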

[24] = Metabolic stability in mouse liver microsomes measured over 1 hr in absence of NADPH; type: ADME, Microsome
How it was run: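 Mouse liver microsomes incubated with compound without NADPH over 1 h.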

Bacillus subtilis [25] = assay: Antibacterial activity against Bacillus subtilis OKB105 assessed as growth inhibition at 1.7 ug/mL after 16 to 20 hrs by resazurin dye-based assay; type: functional, organism-based
HepG2 = assay: Cytotoxicity against human HepG2 cells assessed as cellular ATP content after 48 hrs by CellTiter-Glo assay; type: cell-based; conditions: HepG2, 48 h
How it was run: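 HepG2 cells exposed to compound; viability read as cellular ATP by luciferase-coupled CellTiter-Glo.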

Bacillus subtilis [26] = assay: Antibacterial activity against Bacillus subtilis OKB105 assessed as inhibition of surfactin production after 28 hrs by LC-MS analysis; type: functional, organism-based
How it was run: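 B. subtilis OKB105 cultured with compound at 0.53 or 1.1 µg/mL against a vehicle control. Culture density and surfactin titer sampled periodically over 28 h.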

CYP2D6, sequence (P10635 whole entry): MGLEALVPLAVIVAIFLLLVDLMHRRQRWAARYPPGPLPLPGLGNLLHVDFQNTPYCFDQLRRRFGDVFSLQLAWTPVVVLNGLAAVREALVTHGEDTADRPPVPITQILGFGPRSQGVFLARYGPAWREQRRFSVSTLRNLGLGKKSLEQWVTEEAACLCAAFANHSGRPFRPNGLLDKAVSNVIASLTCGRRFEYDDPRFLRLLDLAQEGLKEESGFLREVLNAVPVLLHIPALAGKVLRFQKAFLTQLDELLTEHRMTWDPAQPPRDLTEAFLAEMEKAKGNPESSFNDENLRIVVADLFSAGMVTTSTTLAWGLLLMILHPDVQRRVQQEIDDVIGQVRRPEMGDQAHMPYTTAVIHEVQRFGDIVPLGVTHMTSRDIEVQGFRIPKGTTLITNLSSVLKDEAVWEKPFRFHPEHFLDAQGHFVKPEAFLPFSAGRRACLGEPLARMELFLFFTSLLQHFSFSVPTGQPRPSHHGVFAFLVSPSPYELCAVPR

## COc1ccnc(NC(=S)N2CCN(c3ncc(C(F)(F)F)cc3Cl)CC2)c1
[1]
  Stability: Stable
[2]
  Stability: Stable
Staphylococcus aureus [3]
  MIC: > 57 µM
[4]
  MRT: 3.4 h
Bacillus subtilis [5]
  IC50: 9.3 µM
Liver microsome
  Stability: Stable
[6]
  Vd: 1.5 L/kg
Staphylococcus aureus [7]
  growth inhibition (GI): Active
Candida albicans [8]
  growth inhibition (GI): inactive
Bacillus subtilis [9]
  Activity: inactive
CYP2D6
  inhibition at 3 µM: 25%
[10]
  Cmax: 4110 ng/mL
[11]
  permeability: 1120 ×10⁻⁶ cm/s
Staphylococcus aureus [12]
  growth inhibition (GI): Active
Escherichia coli [13]
  growth inhibition (GI): inactive
Escherichia coli [14]
  growth inhibition (GI): inactive
[15]
  AUC(0-inf): 68900 ng·h/mL
[16]
  half-life: 2 h
Staphylococcus aureus [17]
  growth inhibition (GI): Active
[18]
  half-life: 2.4 h
[19]
  Stability: Stable
[20]
  IC50: 8.1 µM
Candida albicans [21]
  growth inhibition (GI): inactive
[22]
  IC50: 0.29 µM
Bacillus subtilis [23]
  inhibition at 0.53 µg/mL: 33%
[24]
  Stability: Stable
Bacillus subtilis [25]
  growth inhibition (GI): Active
HepG2
  IC50: ≥ 114 µM
Bacillus subtilis [26]
  inhibition: Dose-dependent effect

From ChEMBL document CHEMBL3124880, “4-(3-Chloro-5-(trifluoromethyl)pyridin-2-yl)-N-(4-methoxypyridin-2-yl)piperazine-1-carbothioamide (ML267), a potent inhibitor of bacterial phosphopantetheinyl transferase that attenuates secondary metabolism and thwarts bacterial growth” (J Med Chem, 2014)
